According to ChEMBL document CHEMBL1156388, “Modulation of the multidrug-resistance phenotype by new tropane alkaloid aromatic esters from Erythroxylum pervillei” (J Nat Prod, 2001):
≈ marks a conversion by molar mass, not a printed value. Calls of active or inactive are those of the source. No cut-off for these calls is given here.

What was measured:
[1] = Cytotoxicity against human multidrug-resistant SKVLB1 cells; format: functional, cell-based
[2] = system: SK-OV-3; assay: Cytotoxicity against human SKOV3 cells; format: functional, cell-based
[3] = Cytotoxicity against human multidrug-resistant SKVLB1 cells in presence of adriamycin; format: functional, cell-based
[4] = system: Lu1; assay: Cytotoxicity against human Lu1 cells; format: functional; conditions: read-out: ED50 (the source's name)
[5] = system: KB; assay: Cytotoxicity against human KB cells; format: functional; conditions: read-out: ED50 (the source's name)
[6] = Cytotoxicity against human BC1 cells; format: functional; conditions: read-out: ED50 (the source's name)
[7] = system: LNCaP; assay: Cytotoxicity against human LNCAP cells; format: functional; conditions: read-out: ED50 (the source's name)
[8] = Cytotoxicity against human multidrug-resistant KBV1 cells in presence of vinblastin; format: functional; conditions: KB-V1, read-out: ED50 (the source's name)
[9] = system: Col2; assay: Cytotoxicity against human Col2 cells; format: functional; conditions: read-out: ED50 (the source's name)
[10] = Cytotoxicity against human multidrug-resistant KBV1 cells in absence of vinblastin; format: functional; conditions: KB-V1, read-out: ED50 (the source's name)
[11] = system: SW626; assay: Cytotoxicity against human SW626 cells; format: functional; conditions: read-out: ED50 (the source's name)
[12] = system: LOX IMVI; assay: Increase in DINIB-induced cytotoxicity against human LOXIMVI at 0.8 to 12.5 ug/mL; format: functional, cell-based
Summary of the method: (§1)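 Modulator dose ranges were chosen to give full dose–response curves and were combined with DINIB, an MDR-substrate cytotoxic agent, at nontoxic modulator concentrations. 5-Fluorouracil, a non-MDR agent, served as the negative-control drug. MDR1 expression and function: HCT-15 and UO-31 high, CAKI-1 moderate, LOX IMVI none (no MDR phenotype). The read-out was enhancement of DINIB growth inhibition.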

[13] = target: T1, ATP-dependent translocase ABCB1 (Homo sapiens, UniProt P08183); assay: Modulation of P-gp in human HCT15 cells assessed as increase in DINIB-induced cytotoxicity at 0.2 to 3.1 ug/mL; format: cell-based; conditions: hct-15; summary of the method: as §1
T1 sequence (P08183 whole entry): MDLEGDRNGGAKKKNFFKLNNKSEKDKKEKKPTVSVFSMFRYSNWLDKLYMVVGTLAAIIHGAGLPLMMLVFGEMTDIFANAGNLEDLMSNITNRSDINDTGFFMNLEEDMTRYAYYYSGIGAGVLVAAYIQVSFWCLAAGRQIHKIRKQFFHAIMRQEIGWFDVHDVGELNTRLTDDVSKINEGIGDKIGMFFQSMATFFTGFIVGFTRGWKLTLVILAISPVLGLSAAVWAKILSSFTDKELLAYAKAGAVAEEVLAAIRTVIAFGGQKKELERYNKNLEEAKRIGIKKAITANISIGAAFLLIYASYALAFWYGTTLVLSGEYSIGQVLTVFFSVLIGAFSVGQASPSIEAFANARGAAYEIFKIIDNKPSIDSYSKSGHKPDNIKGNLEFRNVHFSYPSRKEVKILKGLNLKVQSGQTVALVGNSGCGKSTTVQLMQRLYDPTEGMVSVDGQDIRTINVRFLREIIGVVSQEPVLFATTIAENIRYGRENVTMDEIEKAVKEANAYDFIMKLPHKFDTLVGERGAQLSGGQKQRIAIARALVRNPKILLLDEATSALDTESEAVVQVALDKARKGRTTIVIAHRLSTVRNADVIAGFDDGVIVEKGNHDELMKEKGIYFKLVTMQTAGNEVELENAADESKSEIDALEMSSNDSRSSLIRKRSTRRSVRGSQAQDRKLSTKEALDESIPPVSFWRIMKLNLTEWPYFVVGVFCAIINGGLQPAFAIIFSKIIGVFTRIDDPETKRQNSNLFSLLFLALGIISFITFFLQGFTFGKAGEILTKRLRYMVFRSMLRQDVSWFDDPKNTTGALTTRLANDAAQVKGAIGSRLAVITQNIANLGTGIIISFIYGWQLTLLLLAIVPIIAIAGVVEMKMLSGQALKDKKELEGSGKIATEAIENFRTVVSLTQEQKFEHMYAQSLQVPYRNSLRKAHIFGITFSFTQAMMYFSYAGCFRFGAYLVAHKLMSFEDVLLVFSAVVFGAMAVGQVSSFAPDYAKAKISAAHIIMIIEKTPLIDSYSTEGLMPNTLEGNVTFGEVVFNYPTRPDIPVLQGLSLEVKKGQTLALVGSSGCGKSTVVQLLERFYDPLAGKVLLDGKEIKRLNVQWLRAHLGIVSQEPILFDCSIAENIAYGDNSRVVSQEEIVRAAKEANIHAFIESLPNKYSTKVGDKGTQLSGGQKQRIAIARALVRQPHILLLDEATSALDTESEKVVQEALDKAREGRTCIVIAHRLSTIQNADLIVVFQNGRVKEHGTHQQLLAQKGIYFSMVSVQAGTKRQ

[14] = target: T1, ATP-dependent translocase ABCB1; assay: Modulation of P-gp in human CAKI1 cells assessed as increase in DINIB-induced cytotoxicity at 0.2 to 3.1 ug/mL; format: cell-based; conditions: caki-1; summary of the method: as §1
[15] = target: T1, ATP-dependent translocase ABCB1; assay: Modulation of P-gp in human UO31 cells assessed as increase in DINIB-induced cytotoxicity at 0.2 to 3.1 ug/mL; format: cell-based; conditions: uo-31; summary of the method: as §1
[16] = system: LOX IMVI; assay: Increase in DINIB-induced cytotoxicity against human LOXIMVI at 0.2 to 3.1 ug/mL; format: functional, cell-based; summary of the method: as §1
[17] = target: T1, ATP-dependent translocase ABCB1; assay: Modulation of P-gp in human HCT15 cells assessed as increase in DINIB-induced cytotoxicity at 3.1 to 50 ug/mL; format: cell-based; conditions: hct-15; summary of the method: as §1
[18] = target: T1, ATP-dependent translocase ABCB1; assay: Modulation of P-gp in human UO31 cells assessed as increase in DINIB-induced cytotoxicity at 3.1 to 50 ug/mL; format: cell-based; conditions: uo-31; summary of the method: as §1
[19] = target: T1, ATP-dependent translocase ABCB1; assay: Modulation of P-gp in human CAKI1 cells assessed as increase in DINIB-induced cytotoxicity at 3.1 to 50 ug/mL; format: cell-based; conditions: caki-1; summary of the method: as §1
[20] = system: LOX IMVI; assay: Increase in DINIB-induced cytotoxicity against human LOXIMVI at 3.1 to 50 ug/mL; format: functional, cell-based; summary of the method: as §1
[21] = target: T1, ATP-dependent translocase ABCB1; assay: Modulation of P-gp in human CAKI1 cells assessed as increase in DINIB-induced cytotoxicity at 0.2 to 12.5 ug/mL; format: cell-based; conditions: caki-1; summary of the method: as §1
[22] = target: T1, ATP-dependent translocase ABCB1; assay: Modulation of P-gp in human UO31 cells assessed as increase in DINIB-induced cytotoxicity at 0.2 to 12.5 ug/mL; format: cell-based; conditions: uo-31; summary of the method: as §1
[23] = target: T1, ATP-dependent translocase ABCB1; assay: Modulation of P-gp in human HCT15 cells assessed as increase in DINIB-induced cytotoxicity at 0.2 to 12.5 ug/mL; format: cell-based; conditions: hct-15; summary of the method: as §1
[24] = system: LOX IMVI; assay: Increase in DINIB-induced cytotoxicity against human LOXIMVI at 0.2 to 12.5 ug/mL; format: functional, cell-based; summary of the method: as §1
[25] = target: T1, ATP-dependent translocase ABCB1; assay: Modulation of P-gp in human CAKI1 cells assessed as increase in DINIB-induced cytotoxicity at 1.5 to 25 ug/mL; format: cell-based; conditions: caki-1
Summary of the method: (§2)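 NCI tumour-panel lines of differing MDR1 expression and function (HCT-15 and UO-31 high, CAKI-1 moderate, LOX IMVI none) were exposed to the MDR-substrate cytotoxin DINIB with or without modulator. 5-Fluorouracil, a non-MDR agent, served as the negative control; verapamil and cyclosporin A were reference modulators. Modulator concentrations spanned full dose–response curves. Maximum escalation of DINIB toxicity was taken at nontoxic modulator concentrations.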

[26] = target: T1, ATP-dependent translocase ABCB1; assay: Modulation of P-gp in human HCT15 cells assessed as increase in DINIB-induced cytotoxicity at 1.5 to 25 ug/mL; format: cell-based; conditions: hct-15; summary of the method: as §2
[27] = target: T1, ATP-dependent translocase ABCB1; assay: Modulation of P-gp in human UO31 cells assessed as increase in DINIB-induced cytotoxicity at 1.5 to 25 ug/mL; format: cell-based; conditions: uo-31; summary of the method: as §2
[28] = system: LOX IMVI; assay: Increase in DINIB-induced cytotoxicity against human LOXIMVI at 1.5 to 25 ug/mL; format: functional, cell-based; summary of the method: as §2

Compound | IC50 [1] [nM] | IC50 [2] [nM] | IC50 [3] [nM] | EC50 [4] [µg/mL] | EC50 [5] [µg/mL] | EC50 [6] [µg/mL] | EC50 [7] [µg/mL] | EC50 [8] [µg/mL] | EC50 [9] [µg/mL] | EC50 [10] [µg/mL] | EC50 [11] [µg/mL] | further results
COc1cc2c(cc1OC)CN(CCc1ccc(NC(=O)c3cccc4c(=O)c5cccc(OC)c5[nH]c34)cc1)CC2 | 14000 | 8100 | 20 | – | – | – | – | – | – | – | – | –
CN1C2C[C@@H](OC(=O)Cc3ccccc3)CC1[C@H](O)[C@@H]2O | – | – | – | > 20 | > 20 | > 20 | > 20 | > 20 | > 20 | > 20 | > 20 | –
COc1ccc(CCN(C)CCCC(C#N)(c2ccc(OC)c(OC)c2)C(C)C)cc1OC (stereo unspecified) | – | – | – | – | – | – | – | – | – | – | – | Activity [12]: Active
COc1cc(/C=C/C(=O)O[C@H]2C[C@H]3C[C@H](OC(=O)/C=C/c4cc(OC)c(OC)c(OC)c4)[C@@H](C2)N3C)cc(OC)c1OC [PERVILLEINE C] | > 10000 | 2800 | 80 | 2.3 (≈ 3.85 µM) | 2.2 (≈ 3.68 µM) | 2.8 (≈ 4.68 µM) | > 20 | 0.1 | 4.1 (≈ 6.86 µM) | 9 (≈ 15.1 µM) | 1.4 (≈ 2.34 µM) | Activity [13]: Active; Activity [14]: Active; Activity [15]: Active; Activity [16]: inactive
COc1cc(/C=C/C(=O)O[C@H]2[C@@H](O)[C@@H]3C[C@H](OC(=O)c4cc(OC)c(OC)c(OC)c4)C[C@H]2[N+]3(C)[O-])cc(OC)c1OC (stereo partly specified) | > 10000 | > 10000 | > 10000 | > 20 | > 20 | > 20 | > 20 | > 20 | > 20 | > 20 | > 20 | –
COc1cc(/C=C/C(=O)O[C@@H]2C[C@@H]3[C@@H](OC(=O)/C=C/c4cc(OC)c(OC)c(OC)c4)[C@@H](O)[C@H](C2)N3C)cc(OC)c1OC [PERVILLEINE D] | – | – | – | 15.1 (≈ 24.6 µM) | 11 (≈ 17.9 µM) | 15 (≈ 24.4 µM) | 14.1 (≈ 23 µM) | 0.2 | 4.9 (≈ 7.98 µM) | 9 (≈ 14.7 µM) | 6.5 (≈ 10.6 µM) | Activity [17]: Active; Activity [18]: Active; Activity [19]: Active; Activity [20]: inactive
COc1cc(/C=C/C(=O)O[C@H]2[C@@H](O)[C@@H]3C[C@H](OC(=O)c4cc(OC)c(OC)c(OC)c4)C[C@H]2N3C)cc(OC)c1OC [PERVILLEINE A] | > 10000 | > 10000 | 650 | > 20 | > 20 | > 20 | > 20 | 0.3 | > 20 | > 20 | > 20 | –
COc1cc(/C=C/C(=O)O[C@H]2C[C@@H]3C[C@H](OC(=O)c4cc(OC)c(OC)c(OC)c4)C[C@H]2N3C)cc(OC)c1OC [PERVILLEINE B] | > 10000 | 3800 | 120 | 3.1 (≈ 5.42 µM) | > 20 | 9.4 (≈ 16.4 µM) | 1 (≈ 1.75 µM) | 0.1 | 1.3 (≈ 2.27 µM) | 8.8 (≈ 15.4 µM) | 3.2 (≈ 5.6 µM) | Activity [21]: Active; Activity [22]: Active; Activity [23]: Active; Activity [24]: inactive
COc1cc(C(=O)O[C@H]2C[C@H]3CC[C@@H](C2)N3C)cc(OC)c1OC | – | – | – | > 20 | > 20 | > 20 | > 20 | > 20 | > 20 | > 20 | > 20 | –
COc1cccc2c1C(=O)c1c(O)c3c(c(O)c1C2=O)C[C@@](O)(C(=O)CO)C[C@@H]3O[C@H]1C[C@H](N)[C@H](O)[C@H](C)O1 [DOXORUBICIN] | 2200 | 8 | – | – | – | – | – | – | – | – | – | –
COc1cc(/C=C/C(=O)O[C@H]2C[C@@H]3C[C@H](OC(=O)Cc4cccc(O)c4)C[C@H]2N3C)cc(OC)c1OC [PERVILLEINE E] | – | – | – | > 20 | 14.7 (≈ 28.7 µM) | > 20 | > 20 | 1.9 | 13.4 (≈ 26.2 µM) | > 20 | 8.4 (≈ 16.4 µM) | –
COc1cc(/C=C/C(=O)O[C@H]2C[C@@H]3C[C@H](OC(=O)Cc4ccccc4)C[C@H]2N3C)cc(OC)c1OC [PERVILLEINE F] | – | – | – | > 20 | > 20 | > 20 | > 20 | 0.2 | 4.9 (≈ 9.89 µM) | > 20 | > 20 | Activity [25]: Active; Activity [26]: Active; Activity [27]: Active; Activity [28]: inactive
